These results are taken from ChEMBL document CHEMBL4513216, “Probing the Open Global Health Chemical Diversity Library for Multistage-Active Starting Points for Next-Generation Antimalarials” (ACS Infect Dis, 2020).

The data set in a line: Toxicity liver stage against HepG2, at 10uM. As to conditions: human, HepG2-A16-CD81EGFP cells; read-out: INHIBITION
Further details: test concentration 10 uM, cell line HepG2-A16-CD81EGFP. In kind it is cell-based. An outline of the steps: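 Uninfected HepG2-A16-CD81EGFP cells, 3 × 10^3 per well, 1536-well, plated on prespotted compound at 10 μM final, parasite-free screening media added to match infected plates; puromycin 10 μM positive, DMSO 0.5% negative; run in parallel with 48 h PbLuc assay at 37 °C, 5% CO2; viability by CellTiter-Glo luminescence, normalized to controls.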
`CC(C)CNC1(Cc2cc(-c3ccccc3)on2)COC1`: the cytotoxicity at 10 µM amounted to 1.74%. As for `CCOC(=O)Cn1c(=O)c(OCC)nc2cnccc21`, the figure is 4.25%. For `COCCn1cc(C(=O)NC2CCS(=O)(=O)C2)c2ccccc2c1=O` (configuration not stated), the cytotoxicity at 10 µM is -4.17%. Regarding `CCCN1CCc2nc(SCc3ccccc3F)[nH]c(=O)c2C1`, the cytotoxicity at 10 µM is -2.62%.

For `CN1CCN(c2cc(NC(=O)c3cnccn3)ncn2)CC1`, the cytotoxicity at 10 µM is -1.23%. For the compound `CCc1c(C)nc2n(c1=O)CC(C(=O)Nc1ccccc1C)CS2` (configuration not stated), the cytotoxicity at 10 µM is -1.38%. The value for `COC(=O)c1sccc1S(=O)(=O)NCCC(O)c1ccoc1` (configuration not stated) was -2.64%. The value for `COc1cc(N2CC3(CCN(S(=O)(=O)C4CC4)C3)C2)ncn1` was 7.34%. As for `Cc1ccc(N2CCCc3sc(C(=O)NCc4ccncc4)nc32)nn1`, the cytotoxicity at 10 µM stood at 14.6%. As for `O=C(C[C@@H]1COC[C@H]2CN(C3CCOCC3)C[C@@H]12)Nc1cnccn1`, the figure is 12%. `O=C(O)C1CCN(c2ccc(Sc3ccc(Br)cc3)nn2)CC1`: the cytotoxicity at 10 µM came to 9.14%. For `Cc1nn(CCNc2ncnc3c2NC(=O)CN3)c(C)c1Cl`, the cytotoxicity at 10 µM was found to be 10.5%. With `Cc1nn(C)c(C)c1CN(C)C(=O)c1cc(C(F)(F)F)n(C)n1`, the cytotoxicity at 10 µM is -0.65%. Consider `CCn1nc(C)c2nnn(CC(=O)Nc3cccc(C)c3)c(=O)c21`, for which the cytotoxicity at 10 µM was found to be 10.1%.

As for `CCC(=O)N1CCC(c2nc(N3CCCCC3)ncc2S(C)(=O)=O)CC1`, the cytotoxicity at 10 µM turned out to be 4.03%.

As for `Cc1cc(C)nc(N2CC[C@H](Oc3ccccc3F)[C@@H](O)CC2)n1`, the cytotoxicity at 10 µM came to 3.72%. The value for `Cc1nc[nH]c1CN(Cc1ccc(F)cc1)C1CC(C)(C)NC(C)(C)C1` was 0.92%; that for `CN(C)C(=O)CN1CCCC(Cc2ccc(N3CCCC3)nn2)C1` (configuration not stated) was 3.77%. As for `CN(C)Cc1ccnc(C2CN(CCCc3ccccc3)CCO2)n1` (configuration not stated), the figure is -6.36%; as for `NC(=O)C1CN(C(=O)Cc2cccnc2)CCN(C2CCOCC2)C1` (configuration not stated), -9.58%; as for `CNC(=O)C1CN(C(=O)COc2ccccc2)Cc2cn(C)nc21` (configuration not stated), -10.4%. As to `Cc1nc(NC2CCCC2)cc(C2CCN2C(=O)c2cccnc2)n1` (configuration not stated), the cytotoxicity at 10 µM worked out at 0.848%.

As to `O=C(CN1CCOCC1)Nc1cc(C(F)(F)F)ccc1-n1cccc1`, the cytotoxicity at 10 µM was 8.32%. The value for `CCC(=O)N1CCC(NCc2cc(C(F)(F)F)ccc2Cl)C1` (configuration not stated) was -4.04%; that for `O=C(O)CCNC(=O)C1(c2cccc(Br)c2)CCOCC1` was 6.92%; that for `OCCN1CCN(Cc2cc(Cl)cc3cccnc23)CC1` was -8.12%. As for `O=C1C(Sc2cnn[nH]2)CCCN1c1ccccc1F` (configuration not stated), the figure is 24.9%.

For `O=C(CSCc1ccccn1)NCC1CC1`, the cytotoxicity at 10 µM is -3.42%.

For `CCN(Cc1cc(Br)ccc1F)C(=O)C(C)NC(N)=O` (configuration not stated), the cytotoxicity at 10 µM was 11.6%. Turning to `CC(CNC(=O)CCc1ccco1)N1CCc2sccc2C1` (configuration not stated), the cytotoxicity at 10 µM was 4.35%. As for `O=C(C1CCOC1)N1CCN(CC2CC2)c2ccccc21` (configuration not stated), the figure is 8.93%.

In the case of `CCn1ccnc1CN1CCN(c2nccc(OC)n2)CC1C` (configuration not stated), the cytotoxicity at 10 µM is -17.9%. Take `CC(C)NC(=O)NC(=O)C(C)N1CCN(C2CCN(C(C)C)CC2)CC1` (configuration not stated): the cytotoxicity at 10 µM is -15.5%. As for `CCc1nnc(NC(=O)N(CCOC)Cc2ccc(C)o2)s1`, the figure is -18.8%.

Consider `COC(=O)C(NC(=O)c1ccc(C)cc1C)c1cccnc1` (configuration not stated), for which the cytotoxicity at 10 µM is -41.9%. Consider `CCOCCCC(=O)NCc1ccc(N2CCCCC2)cc1`, for which the cytotoxicity at 10 µM was -4.06%.

As to `COc1cccc(CNc2cc(CO)ccc2Cl)c1`, the cytotoxicity at 10 µM was -13.3%. Regarding `c1ccc2nc(N3CCCC3c3nnc4n3CCCCC4)cnc2c1` (configuration not stated), the cytotoxicity at 10 µM was -1.63%. Take `CCc1noc(CCCC(=O)N2CCCC(c3ccn[nH]3)C2)n1` (configuration not stated): the cytotoxicity at 10 µM is -0.799%. In the case of `Cc1noc(C2CCCN(CC(=O)N3CCc4ccccc4C3)C2)n1` (configuration not stated), the cytotoxicity at 10 µM is -19.3%. `COc1ccc(S(=O)(=O)NC2(CC(N)=O)CCC2)cc1`: the cytotoxicity at 10 µM worked out at 11.7%. The value for `CCOc1cc(CNC(=O)C(C#N)c2nc(C)cs2)ccc1OC(F)F` (configuration not stated) was 8.61%. Turning to `CC(C)(C)c1ccc(S(=O)(=O)CCN2CCNC(=O)CC2)cc1`, the cytotoxicity at 10 µM was -5.41%. `CC(CO)(NC(=O)Nc1nnc(C2CC2)s1)C1CCCCC1` (configuration not stated): the cytotoxicity at 10 µM was 20%.

In the case of `CC1CCCN(c2ccccc2OCC(=O)NC2CC2)C1` (configuration not stated), the cytotoxicity at 10 µM was 10.1%.

As for `Cc1nn(C)c(Cl)c1C1CCCN1c1ncnc2sccc12` (configuration not stated), the cytotoxicity at 10 µM is 20.8%. As for `Fc1ccccc1CN1C[C@@H]2OCCN(c3ncccn3)[C@@H]2C1`, the figure is -74%; as for `O=C(Cc1ccsc1)N1CCc2ncc(Cn3cccn3)n2CC1`, -81.5%; as for `COCCO[C@H]1CCN(C(=O)c2cnoc2C)[C@H]1Cc1cnn(C)c1`, -69.6%. Regarding `CNC(=O)[C@@]12CCO[C@@H]1CCN(S(=O)(=O)c1ccccc1)C2`, the cytotoxicity at 10 µM was -74.8%. As for `CC(=O)N1C[C@H](NC(=O)c2cscn2)[C@@H]2OCCC[C@@H]21`, the figure is 2.88%; as for `CN(C)c1nccc(-c2c[nH][nH]c2=O)n1`, -1.25%. Regarding `CNCC[C@H]1CC(C)(C)Oc2ccc(OC)cc21`, the cytotoxicity at 10 µM was 0.942%.

Turning to `Cc1ncc(-c2ccnc(SCCN)n2)c(-c2ccco2)n1`, the cytotoxicity at 10 µM was -14.8%. As for `CNc1nc2c(s1)C(=O)CN(C(=O)NCc1ccccc1)C2`, the figure is 24.4%; as for `Cc1cccc(C)c1OCC(C)Nc1nc(N)nc2c1CCNC2` (configuration not stated), 5.75%. The value for `CNC(=O)c1cc2c(s1)CCN(C(=O)CCC1CCCN(C)C1)C2` (configuration not stated) was -29.3%; that for `Cc1csc(CN2C[C@H](NC(=O)C3CCOCC3)[C@@H](C(C)C)C2)n1` was 6.99%. As for `CCn1ccnc1CN(C)C(C(=O)O)c1ccc(C(C)(C)C#N)cc1` (configuration not stated), the cytotoxicity at 10 µM is -9.1%. The value for `CCOCCNC(=O)C1CCC(=O)N(CCc2ccc(Cl)cc2)C1` (configuration not stated) was 8.61%.

Turning to `CN(Cc1nc2ccccc2c(=O)[nH]1)C[C@@H]1CCCN2CCCC[C@H]12`, the cytotoxicity at 10 µM is -6.01%. `CCCn1cnc(NC(=O)NCC2CCS(=O)(=O)C2)n1` (configuration not stated): the cytotoxicity at 10 µM turned out to be 10.3%.

In the case of `COc1cccc2c1OCC(CNc1ccc(C)nn1)C2` (configuration not stated), the cytotoxicity at 10 µM stood at 8.62%. Regarding `Cc1cccc(C(C(=O)N(C)CCc2cn[nH]c2)N(C)C)c1` (configuration not stated), the cytotoxicity at 10 µM was -8.06%.

Turning to `O=C1NCC2(CCCN(C(=O)c3ccc4c(c3)OCCO4)CC2)O1` (configuration not stated), the cytotoxicity at 10 µM was -9.35%. Consider `Clc1ccccc1Cc1noc(CN2CCCC(CN3CCCC3)C2)n1` (configuration not stated), for which the cytotoxicity at 10 µM was -3.15%. In the case of `CCOC(=O)CC1CCCCN1C(=O)CCc1cc(Cl)no1` (configuration not stated), the cytotoxicity at 10 µM amounted to 6.95%. Regarding `COc1ccccc1OC1(C(=O)O)CCN(c2cnccn2)CC1`, the cytotoxicity at 10 µM is -27.5%. Regarding `Cc1cc(C)c2c(N(C)CC3CCN(CC(C)C)C3)ncnc2n1` (configuration not stated), the cytotoxicity at 10 µM came to 1.61%.

On to `N[C@@H](Cc1c[nH]cn1)C(=O)N1CCC(Oc2ccc(F)cc2)CC1`, for which the cytotoxicity at 10 µM came to 0.828%. Turning to `Cn1cc(N)c(-c2nnc3n2CCCC3)n1`, the cytotoxicity at 10 µM was -6.83%. For `CCC(=O)N1CCCC1c1nccnc1Nc1ncccn1` (configuration not stated), the cytotoxicity at 10 µM worked out at 3.58%. Turning to `Cc1cc(C2CCCN(C(=O)c3ccc(Cl)o3)C2)n[nH]1` (configuration not stated), the cytotoxicity at 10 µM was -5.02%. Regarding `CCc1cnc(CN(C(C)=O)C2CCN(CCc3ccncc3)C2)o1` (configuration not stated), the cytotoxicity at 10 µM was -5.95%.

`O=C1NCC(C(=O)Nc2ncc(Cc3ccc(F)cc3F)s2)N1` (configuration not stated): the cytotoxicity at 10 µM was -4.01%. For the compound `O=C(c1cccc2c1OCO2)N1CCCC(n2ccnc2)C1` (configuration not stated), the cytotoxicity at 10 µM is -3.29%.

Turning to `Cc1csc(N2CCN(CC(=O)Nc3c(C)n[nH]c3C)CC2C)n1` (configuration not stated), the cytotoxicity at 10 µM was -14.4%. As for `NC(=O)c1cc(C2CCCN(CCCOc3ccccc3)C2)n[nH]1` (configuration not stated), the figure is -12.1%.

Take `O=C1C(NCc2nnc3n2CCCC3)CCN1CC(F)(F)F` (configuration not stated): the cytotoxicity at 10 µM is -13.8%.

Turning to `COc1cc(S(=O)(=O)N2CCc3ccc(F)cc32)cc(C(=O)O)c1OC`, the cytotoxicity at 10 µM amounted to 7.12%. As for `COc1cc(C(=O)N2CCCS2(=O)=O)ccc1C`, the figure is 2.72%; as for `O=C(c1cc(Cl)c2c(c1)OCO2)N1CCCC(n2ccnc2)C1` (configuration not stated), -6.93%; as for `CCCNC(=O)Cn1cc(-c2ccccc2)cn1`, -0.553%. The value for `Cc1nc(C2CCCN(C(=O)c3cnn(C(C)(C)C)c3)C2)no1` (configuration not stated) was 0.818%; that for `Cc1cn2nc(N3CCCC3CC(C)(C)C)sc2n1` (configuration not stated) was 3.46%; that for `COc1ccnc(N2CCN(C(=O)Cc3ccc(C#N)cc3)CC2)n1` was 4.09%.

Regarding `CC(C)c1nccn1C1CCCN(C(=O)c2ccnc(N(C)C)c2)C1` (configuration not stated), the cytotoxicity at 10 µM worked out at 5.1%. The value for `COc1ccccc1CN(Cc1cccnc1)CC1CCCO1` (configuration not stated) was 1.03%; that for `c1ccc(NCc2cn3c(n2)CNCC3)nc1` was 9.28%; that for `Cn1cc(C2COC3(CCN(C(=O)c4ccccn4)CC3)C2)cn1` (configuration not stated) was -87.1%. Turning to `O=C(CC1CC1)N1CCc2ncc(CN3CCOCC3)n2CC1`, the cytotoxicity at 10 µM is -80.6%. Regarding `Cc1nc(CN2C[C@@H]3CN(C(=O)C4CC4)C[C@@H]3C2=O)cs1`, the cytotoxicity at 10 µM was found to be 4.19%. For the compound `COc1cccc(CNC(Cc2cccs2)c2nc(C)c(C)s2)c1OC` (configuration not stated), the cytotoxicity at 10 µM is -12.9%.

For `c1csc(CN2CCc3c(CNc4nncs4)cncc3C2)c1`, the cytotoxicity at 10 µM is -70.1%.

For the compound `CCCC(=O)N1CCN(CCN(C)C)c2nc(C)ccc2C1`, the cytotoxicity at 10 µM is -73.9%.

For `Cn1cccc1C(=O)N1C[C@@H](OCc2ccncc2)[C@@H]2OCCC[C@@H]21`, the cytotoxicity at 10 µM was 2.32%.

In the case of `COc1ccc(CN2CCCn3cnc(COCC4CC4)c3C2)cc1`, the cytotoxicity at 10 µM was 11%.
